Test results reported in BindingDB's records for doi:10.1016/j.ejmech.2020.112417 (University of Houston, 2020).

Target: Nucleotide-binding oligomerization domain-containing protein 2 (Homo sapiens, UniProt Q9HC29)
Test: Inhibition of human NOD2 expressed in HEK293 cells coexpressing NFkappaB-SEAP reporter measured after 7 to 9 hrs by HEKBIue reporter assay
Method in brief: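 IC50 values reported as the mean of two or three determinations ± standard deviation.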

Nucleotide-binding oligomerization domain-containing protein 2, sequence (Q9HC29 whole entry, the tested form may be a part): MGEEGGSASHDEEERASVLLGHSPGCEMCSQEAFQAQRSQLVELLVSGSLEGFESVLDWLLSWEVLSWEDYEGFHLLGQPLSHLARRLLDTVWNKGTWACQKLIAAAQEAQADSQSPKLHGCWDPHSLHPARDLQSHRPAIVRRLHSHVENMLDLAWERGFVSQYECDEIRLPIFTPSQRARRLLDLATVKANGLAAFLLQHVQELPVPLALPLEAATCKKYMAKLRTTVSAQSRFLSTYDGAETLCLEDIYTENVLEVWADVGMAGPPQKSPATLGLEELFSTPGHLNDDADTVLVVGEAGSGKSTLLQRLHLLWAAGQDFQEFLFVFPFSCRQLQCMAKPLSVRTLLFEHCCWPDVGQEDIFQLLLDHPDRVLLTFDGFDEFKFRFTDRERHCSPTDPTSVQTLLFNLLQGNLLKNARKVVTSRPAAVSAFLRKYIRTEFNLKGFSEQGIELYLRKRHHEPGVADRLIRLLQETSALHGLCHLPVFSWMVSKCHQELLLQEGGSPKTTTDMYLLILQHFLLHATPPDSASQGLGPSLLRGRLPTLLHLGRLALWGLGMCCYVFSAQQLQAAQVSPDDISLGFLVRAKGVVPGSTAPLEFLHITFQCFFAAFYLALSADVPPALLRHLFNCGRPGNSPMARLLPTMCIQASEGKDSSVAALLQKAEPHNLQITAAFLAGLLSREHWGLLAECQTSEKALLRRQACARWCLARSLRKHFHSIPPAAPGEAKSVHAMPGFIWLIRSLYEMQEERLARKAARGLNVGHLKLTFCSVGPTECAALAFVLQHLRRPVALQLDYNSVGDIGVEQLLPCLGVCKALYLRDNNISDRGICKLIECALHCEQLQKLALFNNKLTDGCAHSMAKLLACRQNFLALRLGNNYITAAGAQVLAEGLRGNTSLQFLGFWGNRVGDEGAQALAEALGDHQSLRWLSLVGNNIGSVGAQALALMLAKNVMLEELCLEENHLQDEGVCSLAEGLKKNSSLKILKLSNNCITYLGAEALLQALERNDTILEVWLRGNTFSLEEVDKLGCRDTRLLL

| Compound | IC50 |
| --- | --- |
| COc1cc(NS(C)(=O)=O)cc(-c2cc(-c3ccc(N4CCNCC4)cc3)cnc2C)c1 | 3700 nM |
| CCS(=O)(=O)Nc1cc(OC)cc(-c2cc(-c3ccc(N4CCNCC4)cc3)cnc2C)c1 | 5240 nM |
| CCCS(=O)(=O)Nc1cc(OC)cc(-c2cc(-c3ccc(N4CCNCC4)cc3)cnc2C)c1 | 2670 nM |
| COc1cc(NS(=O)(=O)C(C)C)cc(-c2cc(-c3ccc(N4CCNCC4)cc3)cnc2C)c1 | 523 nM |
| COc1cc(NS(C)(=O)=O)cc(-c2cc(-c3ccc(N4CCNCC4)cc3)cnc2N)c1 | 390 nM |
| CCCS(=O)(=O)Nc1cc(OC)cc(-c2cc(-c3ccc(N4CCNCC4)cc3)cnc2N)c1 | 243 nM |
| COc1cc(NS(=O)(=O)C(C)C)cc(-c2cc(-c3ccc(N4CCNCC4)cc3)cnc2N)c1 | 121 nM |
| COc1cc(NS(=O)(=O)c2ccccc2)cc(-c2cc(-c3ccc(N4CCNCC4)cc3)cnc2N)c1 | 53 nM |
| CCOc1cc(NS(=O)(=O)C(C)C)cc(-c2cc(-c3ccc(N4CCNCC4)cc3)cnc2N)c1 | 46 nM |
| CC(C)Oc1cc(NS(=O)(=O)C(C)C)cc(-c2cc(-c3ccc(N4CCNCC4)cc3)cnc2N)c1 | 323 nM |
| CCCS(=O)(=O)Nc1cc(-c2cc(-c3ccc(N4CCNCC4)cc3)cnc2N)ccc1OC | 420 nM |
| CCCS(=O)(=O)Nc1cc(-c2cc(-c3ccc(N4CCNCC4)cc3)cnc2N)ccc1O | > 5000 nM |
| CCCS(=O)(=O)Nc1cc(-c2cc(-c3ccc(N4CCNCC4)cc3)cnc2N)ccc1C | 1060 nM |
| CCCS(=O)(=O)Nc1cc(-c2cc(-c3ccc(N4CCNCC4)cc3)cnc2N)cc(OC)c1OC | 1 nM |
| CCCS(=O)(=O)Nc1cc(-c2cc(-c3ccc(N4CCNCC4)cc3)cnc2N)cc2c1OCCO2 | 2460 nM |
| CCCS(=O)(=O)Nc1cc(-c2cc(-c3ccc(N4CCNCC4)cc3)cnc2N)cc(C)c1OC | 129 nM |
| CCCS(=O)(=O)Nc1cc(-c2cc(-c3ccc(N4CCNCC4)cc3)cnc2N)cc(F)c1OC | 26 nM |
| CCCS(=O)(=O)Nc1cc(-c2cc(-c3ccc(N4CCNCC4)cc3)cnc2N)cc(Cl)c1OC | 46 nM |
| COc1cc(-c2cc(-c3ccc(N4CCNCC4)cc3)cnc2N)cc(F)c1OC | 595 nM |
| CCCS(=O)(=O)NCc1cc(-c2cc(-c3ccc(N4CCNCC4)cc3)cnc2N)ccc1OC | 1290 nM |
| CCCS(=O)(=O)N1CCc2ccc(-c3cc(-c4ccc(N5CCNCC5)cc4)cnc3N)cc21 | 2430 nM |
| CCCS(=O)(=O)N1CCOc2ccc(-c3cc(-c4ccc(N5CCNCC5)cc4)cnc3N)cc21 | 1010 nM |
| CCCS(=O)(=O)Nc1cc(-c2cncc(-c3ccc(N4CCNCC4)cc3)c2)cc(F)c1OC | 352 nM |
| CCCS(=O)(=O)Nc1cc(-c2cc(-c3ccc(N4CCNCC4)cc3)cnc2C)cc(F)c1OC | 2560 nM |
| CCCS(=O)(=O)Nc1cc(-c2cc(-c3cccc(S(C)(=O)=O)c3)cnc2N)ccc1OC | 2660 nM |
| CCCS(=O)(=O)Nc1cc(-c2cc(-c3cccc(N4CCNCC4)c3)cnc2N)cc(F)c1OC | 16 nM |
| CCCS(=O)(=O)Nc1cc(-c2cc(-c3ccc(N4CCNCC4)cc3)cnc2N)cc(OC)c1C | 3350 nM |
| CCCS(=O)(=O)Nc1ccc(-c2cc(-c3ccc(N4CCNCC4)cc3)cnc2C)cc1OC | 2940 nM |
